Residues, ends and D or L forms follow the SMILES beside them.
Legend:
[1] = biological target: T1, Gastrin/cholecystokinin type B receptor (Rattus norvegicus, UniProt P30553); assay: Binding affinity by competitive inhibition of the radioligand [3H]pCCK-8 at Cholecystokinin type B receptor from rat cerebral cortex membrane; format: tissue-based
T1 sequence (P30553 whole entry): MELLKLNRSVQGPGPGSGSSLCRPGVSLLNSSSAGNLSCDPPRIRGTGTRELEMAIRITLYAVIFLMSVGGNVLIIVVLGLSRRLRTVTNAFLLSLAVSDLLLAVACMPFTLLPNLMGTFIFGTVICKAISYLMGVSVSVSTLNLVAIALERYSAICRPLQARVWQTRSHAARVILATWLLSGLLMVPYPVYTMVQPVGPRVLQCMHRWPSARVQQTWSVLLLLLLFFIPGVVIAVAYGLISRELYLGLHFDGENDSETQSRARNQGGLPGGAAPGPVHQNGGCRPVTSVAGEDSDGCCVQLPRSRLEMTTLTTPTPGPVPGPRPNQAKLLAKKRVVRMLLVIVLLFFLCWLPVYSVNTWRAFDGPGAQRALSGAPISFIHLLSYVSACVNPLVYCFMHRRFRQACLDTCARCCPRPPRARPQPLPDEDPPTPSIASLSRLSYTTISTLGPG

[2] = biological target: T2, Cholecystokinin receptor type A (Rattus norvegicus, UniProt P30551); assay: Binding affinity by competitive inhibition of the radioligand [3H]pCCK-8 at Cholecystokinin type A receptor from rat pancreas
T2 sequence (P30551 whole entry): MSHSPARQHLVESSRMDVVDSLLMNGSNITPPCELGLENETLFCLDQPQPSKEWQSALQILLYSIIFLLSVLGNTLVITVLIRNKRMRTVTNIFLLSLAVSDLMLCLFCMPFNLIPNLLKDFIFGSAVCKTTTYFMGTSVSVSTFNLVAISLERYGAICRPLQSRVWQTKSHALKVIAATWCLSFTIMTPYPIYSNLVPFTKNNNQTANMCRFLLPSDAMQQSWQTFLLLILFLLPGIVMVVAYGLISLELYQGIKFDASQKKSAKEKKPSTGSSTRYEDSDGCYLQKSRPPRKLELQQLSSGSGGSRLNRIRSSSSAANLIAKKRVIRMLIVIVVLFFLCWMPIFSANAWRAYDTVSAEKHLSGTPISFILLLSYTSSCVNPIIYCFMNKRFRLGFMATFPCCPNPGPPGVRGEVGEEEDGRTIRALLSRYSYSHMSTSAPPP
Procedure, shortened: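 Rat pancreas homogenized in Pipes HCl pH 6.5 with 30 mM MgCl2, centrifuged twice at 50000g, 4 °C. Membranes (0.2 mg protein/tube) incubated with 0.5 nM [3H]pCCK-8 plus bacitracin and soybean trypsin inhibitor (0.2 mg/mL each) for 120 min at 25 °C. Ki from displacement curves by Cheng–Prusoff. Seven concentrations in triplicate, at least three experiments.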

Rattus norvegicus [3] = assay: Compound (CCK1 antagonist) was administered intraperitoneally for the effect of increase in plasma lipase activity induced by caerulein in rat at the dose of 1 mg/kg; format: functional; conditions: route intraperitoneal
Procedure, shortened: (§1)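 Male Wistar rats (190–210 g), fasted 24 h, given four sc caerulein injections (10 µg/kg) at hourly intervals. Antagonist given ip (0.25 mL/100 g; 0.1 or 1 mg/kg) 30 min before the first caerulein dose. Blood taken 3 h after the last injection. Plasma amylase and lipase measured by commercial kits, in IU/mL. Statistics by ANOVA with Scheffé's test against caerulein alone.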

Rattus norvegicus [4] = assay: Compound (CCK1 antagonist) was administered orally for the effect of increase in plasma lipase activity induced by caerulein in rat at the dose of 0.1 mg/kg; format: functional; conditions: route oral
Procedure, shortened: (§2)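 Caerulein pancreatitis in fasted (24 h) male Wistar rats (190–210 g): four hourly sc injections of 10 µg/kg. Antagonist dosed orally (0.25 mL/100 g; 0.1 or 1 mg/kg) 60 min before the first caerulein injection. Plasma drawn 3 h after the final injection. Amylase and lipase activities read with commercial kits, in IU/mL. Comparisons by ANOVA plus Scheffé's test against caerulein.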

Rattus norvegicus [5] = assay: Compound (CCK1 antagonist) was administered intraperitoneally for the effect of increase in plasma amylase activity induced by caerulein in rat at the dose of 0.1 mg/kg; format: functional; conditions: route intraperitoneal; procedure, shortened: as §1
Rattus norvegicus [6] = assay: Compound (CCK1 antagonist) was administered orally for the effect of increase in plasma lipase activity induced by caerulein in rat at the dose of 1 mg/kg; format: functional; conditions: route oral; procedure, shortened: as §2
Rattus norvegicus [7] = assay: Compound (CCK1 antagonist) was administered orally for the effect of increase in plasma amylase activity induced by caerulein in rat at the dose of 0.1 mg/kg; format: functional; conditions: route oral; procedure, shortened: as §2
Rattus norvegicus [8] = assay: Compound (CCK1 antagonist) was administered orally for the effect of increase in plasma amylase activity induced by caerulein in rat at the dose of 1 mg/kg; format: functional; conditions: route oral; procedure, shortened: as §2
Rattus norvegicus [9] = assay: Compound (CCK1 antagonist) was administered intraperitoneally for the effect of increase in plasma lipase activity induced by caerulein in rat at the dose of 0.1 mg/kg; format: functional; conditions: route intraperitoneal; procedure, shortened: as §1
Rattus norvegicus [10] = assay: Compound (CCK1 antagonist) was administered intraperitoneally for the effect of increase in plasma amylase activity induced by caerulein in rat at the dose of 1 mg/kg; format: functional; conditions: route intraperitoneal; procedure, shortened: as §1
Rattus norvegicus [11] = assay: Compound (CCK1 antagonist) was administered intraperitoneally for the effect of increase in plasma lipase activity induced by caerulein in rat
Rattus norvegicus [12] = assay: Compound (CCK1 antagonist) was administered orally for the effect of increase in plasma lipase activity induced by caerulein in rat; format: functional; procedure, shortened: as §2
Rattus norvegicus [13] = assay: Compound (CCK1 antagonist) was administered intraperitoneally for the effect of increase in plasma amylase activity induced by caerulein in rat; format: functional; procedure, shortened: as §1
Rattus norvegicus [14] = assay: Compound (CCK1 antagonist) was administered orally for the effect of increase in plasma amylase activity induced by caerulein in rat.; format: functional; procedure, shortened: as §2

SMILES | IC50 [1] | IC50 [2] | also measured
O=C(Cc1c[nH]c2ccccc12)N[C@H]1CCCN2C(=O)N(Cc3ccccc3)C(=O)C[C@@H]12.O=C(N[C@@H]1CCCN2C(=O)N(Cc3ccccc3)C(=O)C[C@H]12)c1c[nH]c2ccccc12 | > 10 µM | > 1 µM | 
CC(C)(C)OC(=O)N[C@@H](Cc1c[nH]c2ccccc12)C(=O)N[C@H]1CCCN2C(=O)N(Cc3ccccc3)C(=O)C[C@@H]12 | 6.15 µM | 0.0227 µM | 
CC(C)(C)OC(=O)N[C@H](CN[C@@H]1CCCN2C(=O)N(Cc3ccccc3)C(=O)C[C@H]12)Cc1c[nH]c2ccccc12 | > 10 µM | > 1 µM | 
CC(C)(C)OC(=O)N[C@@](C)(Cc1c[nH]c2ccccc12)C(=O)N[C@@H]1CCCN2C(=O)N(Cc3ccccc3)C(=O)C[C@@H]12.CC(C)(C)OC(=O)N[C@@](C)(Cc1c[nH]c2ccccc12)C(=O)N[C@H]1CCCN2C(=O)N(Cc3ccccc3)C(=O)C[C@H]12 (single isomer, unassigned) | > 10 µM | 0.0424 µM | 
CC(C)(C)OC(=O)N[C@@H](Cc1c[nH]c2ccccc12)[C@H](C#N)N[C@@H]1CCCN2C(=O)N(Cc3ccccc3)C(=O)CC12 (single isomer, unassigned) | > 10 µM | 0.00769 µM | 
CC(C)(C)OC(=O)N[C@@H](Cc1c[nH]c2ccccc12)[C@@H](C#N)N[C@@H]1CCCN2C(=O)N(Cc3ccccc3)C(=O)CC12 (single isomer, unassigned) | > 10 µM | 0.0326 µM | 
CC(C)(C)NC(=O)N[C@@H](Cc1c[nH]c2ccccc12)C(=O)N[C@@H]1CCCN2C(=O)N(Cc3ccccc3)C(=O)CC12 (single isomer, unassigned) | > 10 µM | 0.00091 µM | Increase in plasma lipase (Rattus norvegicus [3]): 36 IU ml-1; Increase in plasma lipase (Rattus norvegicus [4]): 2200 IU ml-1; Increase in plasma amylase (Rattus norvegicus [5]): 27103 IU ml-1; Increase in plasma lipase (Rattus norvegicus [6]): 1062 IU ml-1; Increase in plasma amylase (Rattus norvegicus [7]): 28939 IU ml-1; Increase in plasma amylase (Rattus norvegicus [8]): 19967 IU ml-1; Increase in plasma lipase (Rattus norvegicus [9]): 1667 IU ml-1; Increase in plasma amylase (Rattus norvegicus [10]): 5326 IU ml-1
CC(C)(C)CC(=O)N[C@@H](Cc1c[nH]c2ccccc12)C(=O)N[C@@H]1CCCN2C(=O)N(Cc3ccccc3)C(=O)CC12 (single isomer, unassigned) | > 10 µM | 0.00443 µM | Increase in plasma lipase (Rattus norvegicus [3]): 1140 IU ml-1; Increase in plasma lipase (Rattus norvegicus [4]): 3089 IU ml-1; Increase in plasma amylase (Rattus norvegicus [5]): 61102 IU ml-1; Increase in plasma lipase (Rattus norvegicus [6]): 3375 IU ml-1; Increase in plasma amylase (Rattus norvegicus [7]): 51420 IU ml-1; Increase in plasma amylase (Rattus norvegicus [8]): 46591 IU ml-1; Increase in plasma lipase (Rattus norvegicus [9]): 2956 IU ml-1; Increase in plasma amylase (Rattus norvegicus [10]): 28015 IU ml-1
CC(C)(C)OC(=O)N[C@@H](Cc1c[nH]c2ccccc12)C(=O)N[C@@H]1CCCN2C(=O)N(Cc3ccccc3)C(=O)CC12 (single isomer, unassigned) [IQM-95333] | > 10 µM | 0.00159 µM | Increase in plasma lipase (Rattus norvegicus [3]): 112 IU ml-1; Increase in plasma lipase (Rattus norvegicus [4]): 2837 IU ml-1; Increase in plasma amylase (Rattus norvegicus [5]): 35985 IU ml-1; Increase in plasma lipase (Rattus norvegicus [6]): 1948 IU ml-1; Increase in plasma amylase (Rattus norvegicus [7]): 37753 IU ml-1; Increase in plasma amylase (Rattus norvegicus [8]): 31205 IU ml-1; Increase in plasma lipase (Rattus norvegicus [9]): 1943 IU ml-1; Increase in plasma amylase (Rattus norvegicus [10]): 2721 IU ml-1
CSCC[C@H](NC(=O)[C@H](Cc1c[nH]c2ccccc12)NC(=O)CNC(=O)[C@@H](NC(=O)[C@H](Cc1ccc(OS(=O)(=O)O)cc1)NC(=O)[C@H](CC(=O)O)NC(=O)[C@H](CCC(N)=O)NC(=O)[C@@H]1CCC(=O)N1)[C@@H](C)O)C(=O)N[C@@H](CC(=O)O)C(=O)N[C@@H](Cc1ccccc1)C(N)=O [CAERULIN] (HELM PEPTIDE1{[Glp].Q.D.[O=C([C@H](Cc1ccc(OS(=O)(=O)O)cc1)N[*:1])[*:2]].T.G.W.M.D.F.[am]}$$$$V2.0) |  |  | Increase in plasma lipase (Rattus norvegicus [11]): 3100 IU ml-1; Increase in plasma lipase (Rattus norvegicus [12]): 2801 IU ml-1; Increase in plasma amylase (Rattus norvegicus [13]): 52101 IU ml-1; Increase in plasma amylase (Rattus norvegicus [14]): 39293 IU ml-1
CN1C(=O)[C@@H](NC(=O)c2cc3ccccc3[nH]2)N=C(c2ccccc2)c2ccccc21 [DEVAZEPIDE] |  |  | Increase in plasma lipase (Rattus norvegicus [3]): 26 IU ml-1; Increase in plasma lipase (Rattus norvegicus [4]): 871 IU ml-1; Increase in plasma amylase (Rattus norvegicus [5]): 8793 IU ml-1; Increase in plasma lipase (Rattus norvegicus [6]): 57 IU ml-1; Increase in plasma amylase (Rattus norvegicus [7]): 7733 IU ml-1; Increase in plasma amylase (Rattus norvegicus [8]): 4578 IU ml-1; Increase in plasma lipase (Rattus norvegicus [9]): 125 IU ml-1; Increase in plasma amylase (Rattus norvegicus [10]): 3650 IU ml-1

Continued, in another order:

IC50 [1] | IC50 [2] | SMILES | also measured
> 10 µM | > 1 µM | N[C@@H](Cc1c[nH]c2ccccc12)C(=O)N[C@H]1CCCN2C(=O)N(Cc3ccccc3)C(=O)C[C@@H]12 | 
> 10 µM | > 1 µM | N#C[C@@H](N[C@@H]1CCCN2C(=O)N(Cc3ccccc3)C(=O)C[C@H]12)[C@H](Cc1c[nH]c2ccccc12)NC(=O)OCc1ccccc1 | 
> 10 µM | > 1 µM | N[C@@H](Cc1c[nH]c2ccccc12)C(=O)N[C@@H]1CCCN2C(=O)N(Cc3ccccc3)C(=O)C[C@H]12 | 
4.39 µM | 0.486 µM | O=C(N[C@H]1CCCN2C(=O)N(Cc3ccccc3)C(=O)C[C@@H]12)[C@H](Cc1c[nH]c2ccccc12)NC(=O)C12CC3CC(CC(C3)C1)C2 | 
> 10 µM | > 1 µM | CC(C)(C)OC(=O)N1Cc2[nH]c3ccccc3c2CC1C(=O)N[C@H]1CCCN2C(=O)N(Cc3ccccc3)C(=O)C[C@@H]12 (some centres undefined) | 
> 10 µM | > 1 µM | O=C(N[C@@H]1CCCN2C(=O)N(Cc3ccccc3)C(=O)C[C@@H]12)c1cc2ccccc2[nH]1.O=C(N[C@H]1CCCN2C(=O)N(Cc3ccccc3)C(=O)C[C@H]12)c1cc2ccccc2[nH]1 | 
> 10 µM |  | CC(C)(C)OC(=O)N[C@](C)(Cc1c[nH]c2ccccc12)C(=O)N[C@@H]1CCCN2C(=O)N(Cc3ccccc3)C(=O)C[C@@H]12.CC(C)(C)OC(=O)N[C@](C)(Cc1c[nH]c2ccccc12)C(=O)N[C@H]1CCCN2C(=O)N(Cc3ccccc3)C(=O)C[C@H]12 | 
> 10 µM | 0.0657 µM | CC(C)(C)OC(=O)N[C@@H](Cc1ccccc1)C(=O)N[C@@H]1CCCN2C(=O)N(Cc3ccccc3)C(=O)C[C@H]12 | 
> 10 µM |  | CC(C)(C)OC(=O)N1Cc2[nH]c3ccccc3c2CC1C(=O)N[C@@H]1CCCN2C(=O)N(Cc3ccccc3)C(=O)C[C@H]12 (some centres undefined) | 
> 10 µM | > 1 µM | N#C[C@H](N[C@@H]1CCCN2C(=O)N(Cc3ccccc3)C(=O)C[C@H]12)[C@H](Cc1c[nH]c2ccccc12)NC(=O)OCc1ccccc1 | 
3.43 µM | 0.34 µM | O=C(N[C@@H](Cc1c[nH]c2ccccc12)C(=O)N[C@H]1CCCN2C(=O)N(Cc3ccccc3)C(=O)CC12)OC1C2CC3CC(C2)CC1C3 (single isomer, unassigned) | 
